Assay outcomes (PubChem)
Most compounds without a hit are left out; they make up all but 2% or so of the library.
PPC-1+TRAIL kill – compounds killing PPC-1 cancer cells with TRAIL present, primary screen, TRAIL potentiator project, ATPLite luminescence, uHTS | cell killing (% activity), % at 4 µM or 5 µM | hit rate 0.41% among 220,000 | PPC-1 cells + TRAIL, ATPLite viability luminescence;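 active means cell killing above 50% in the first pass at 4 µM, then a duplicate retest at 5 µM averaging 50% or more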;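 further: plate controls were cells with TRAIL plus DMSO for no effect and medium-only wells lacking cells for full effect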
HSP90 refold inh – HSP90 inhibitors, primary screen, cell lysate, luminescence; Rabbit reticulocyte lysate, luciferase refolding luminescence, 3 h; inhibition, % at 5.6 µM; hit rate 0.91% among 290,000; Heat shock protein HSP 90 (rabbit reticulocyte lysate; luciferase refolding); AID 1789, 2009;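 active means inhibition above the screen-wide mean plus 3 SD, computed separately per campaign, cut at about 16% in these data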;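 further: 0% = DMSO wells and 100% = 60 µM geldanamycin wells; inhibitors lower the luminescence because luciferase stays unfolded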
FLuc inh counter – firefly luciferase enzyme inhibitors, primary screen, artefact control for luciferase-based inhibitor screens, biochemical, luminescence, ATPLite; hit rate 1.5% among 200,000; inhibition, % at 10 µM; Luciferin 4-monooxygenase (Photinus pyralis), P08659; 10 min;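 active means inhibition above about 50% when tested at 10 µM, limit read from the data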
Target sequence (P08659 whole entry, looked up): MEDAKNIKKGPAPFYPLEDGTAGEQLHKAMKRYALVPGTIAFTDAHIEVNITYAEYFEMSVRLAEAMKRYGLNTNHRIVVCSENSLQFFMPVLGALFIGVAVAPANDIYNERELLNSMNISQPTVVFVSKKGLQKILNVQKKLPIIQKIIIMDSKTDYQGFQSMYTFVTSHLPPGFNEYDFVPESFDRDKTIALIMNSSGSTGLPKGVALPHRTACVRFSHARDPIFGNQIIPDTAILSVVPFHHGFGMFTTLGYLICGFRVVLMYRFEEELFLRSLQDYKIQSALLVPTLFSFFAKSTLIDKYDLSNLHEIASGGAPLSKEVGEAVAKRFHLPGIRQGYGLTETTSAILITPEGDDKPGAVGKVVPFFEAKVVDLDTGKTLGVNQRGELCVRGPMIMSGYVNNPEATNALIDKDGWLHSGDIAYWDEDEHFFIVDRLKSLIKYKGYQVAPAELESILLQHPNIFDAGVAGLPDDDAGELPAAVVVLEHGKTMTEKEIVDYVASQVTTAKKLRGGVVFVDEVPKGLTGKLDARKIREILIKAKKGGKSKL
FLuc act counter – FLuc activators, initial screening, artefact control for FLuc-dependent activation tests, biochemical, ATPlite luminescence. activation factor at 10 µM. ATPlite luciferase biochemical, 10 min; 0 = ATP-free wells, 1 = DMSO control. 200,000 tested, under 10 active. Luciferin 4-monooxygenase (Photinus pyralis), P08659;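 active means luciferase activation factor, scaled between plate controls, of at least 2 with compound at 10 µM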
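Assay system: Luciferase/luciferin detection reagent, cell-free biochemical luciferase assay / Also added: ATP substrate / Schedule: 10 min at ambient temperature / Measured by: luminescence measurement of luciferase light output / Benchmarks: low control with PBS replacing ATP, high control enzyme plus ATP without compound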
TRAIL sens C8 – viability loss with TRAIL in NB7+C8 cells, primary screen, TRAIL sensitizer project, cell-based, ATPlite luminescence; inhibition (viability loss, TRAIL sensitization), % at 10 µM; hit rate 1% among 360,000; AID 624354, 2012;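 active means compounds causing at least 50% loss of cell viability in the single-dose screen, relative to plate controls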
* marks the source's active call; other numbers are inactive results; / = not tested or not shown.

SMILES	PPC-1+TRAIL kill	HSP90 refold inh	FLuc inh counter	FLuc act counter	TRAIL sens C8
Cc1nc(NCCCN2CCOCC2)c2cnn(-c3ccccc3)c2n1	/	/	/	/	-8
COCCNC(=O)CN(C)S(=O)(=O)c1ccc(Br)cc1	-4	-1	-7	1.1	-12
O=C1c2ccccc2C(=O)c2c1cccc2-n1nnc2ccccc21	30	-2	/	/	17
Cc1c(C)c2ccc(OC(C)C(=O)NCCc3c[nH]c4ccccc34)cc2oc1=O (centres undefined)	/	-6	/	/	-8
Nc1ccc(-c2nc3cc([N+](=O)[O-])ccc3o2)cc1	23	6	/	/	32
C[C@@H]1CN([C@H](C)CO)C(=O)c2cc(C#Cc3ccccc3F)cnc2O[C@@H]1CN(C)S(=O)(=O)c1ccccc1F	/	/	/	/	-4
Clc1ccc(-c2nc(-c3cnccn3)no2)cc1	25	-5	/	/	53*
CC(=O)Nc1cccc(-c2ccnc3c2CC(C)(C(=O)NCC2CC2)O3)c1 (centres undefined)	/	/	/	/	16
Cc1cc(OCc2nc(N)nc(N)c2-c2ccc(Cl)c(Cl)c2)ccc1[N+](=O)[O-]	/	/	/	/	83*
Cn1c(=O)c2ccccc2n(Cc2ccccc2F)c1=O	10	7	-6	1.1	0
Cc1cc(C)n(-c2nnc(NC(C)(C)C)nn2)n1	-1	1	53*	0.5	11
O=C1Nc2cc(C(=O)NCCCN3CCCC3)ccc2S/C1=C/c1ccccc1F	/	1	/	/	6
O=C(NC(=S)N1CCN(c2ccc([N+](=O)[O-])cc2)CC1)c1ccccc1F	53*	-3	-4	1	-2
Cc1ccc(NC(=O)CCNC(=O)N2CC(=O)Nc3ccccc32)cc1Cl	/	/	/	/	-1
Cc1cccc(/C=C\c2nc3ccccc3c(=O)[nH]2)c1	38	2	73*	0.3	58*
Cc1ccc(-c2nnc(NC(=O)c3ccco3)o2)c(C)c1	/	/	/	/	55*
CCOc1ccc(N/C=C/C(=O)c2ccccc2)c([N+](=O)[O-])c1	73*	15	94*	0.1	91*
Cn1nc(CSc2ccccc2)c(C=O)c1Cl	6	4	-1	1	-4
O=C(NCc1cccs1)C1C(=O)Nc2ccccc2C(=O)N1Cc1ccccc1 (centres undefined)	/	/	/	/	3
COc1ccc(N=[N+]([O-])c2ccc(OC)cc2)cc1	/	/	/	/	67*
CCC(=O)Nc1nc(-c2ccc3c(c2)OCCO3)cs1	26	3	38	0.6	26
CCNC(=O)C1(C)CCN1CCS(=O)(=O)c1ccc(C)cc1 (centres undefined)	/	/	/	/	5
COc1ccc(-n2nc(C(=O)NCC(=O)N3CCN(c4ccccc4F)CC3)c3ccccc3c2=O)cc1OC	/	6	/	/	53*
COC(=O)C1=C(C)N(Cc2ccccc2)C(=NCc2cccc(C(F)(F)F)c2)N[C@H]1c1cccc(C(F)(F)F)c1	/	/	/	/	94*
Cc1ccc(OCC(=O)Nc2ccc3c(c2)OCO3)c(C)c1	36	-2	54*	0.5	18
SMILES	PPC-1+TRAIL kill	HSP90 refold inh	FLuc inh counter	FLuc act counter	TRAIL sens C8
Cc1ccc(NCc2nc3ccccc3n2C)cc1	44	2	70*	0.3	-7
Cn1c(C(=O)NCc2ccccn2)cc2c(=O)n3ccccc3nc21	32	-3	51*	0.5	20
CCN1CCN(Cc2ccc(NC(=O)c3ccc(C)c(NC(=O)c4ccc5n[nH]nc5c4)c3)cc2C(F)(F)F)CC1	-2	/	/	/	-10
C=CCOn1c(=O)c(-c2cc3ccccc3o2)[n+]([O-])c2ccccc21	-8	-1	23	0.8	7
O=C(CCCSc1ccc(Cl)cc1)Nc1cc(S(=O)(=O)N2CCOCC2)ccc1O	/	/	/	/	-9
O=C(Nc1ccc(OCC(=O)N2CCOCC2)cc1)c1ccccc1Cl	/	13	/	/	83*
N/C(=N\OC(=O)c1ccccc1)C(C(=O)NOC(=O)c1ccccc1)C1CCCCC1 (centres undefined)	/	/	/	/	91*
Cc1ccc(S(=O)(=O)N2CCN(C(=O)C3CCN(c4ncnc5sc(C)c(C)c45)CC3)CC2)c(C)c1	/	/	/	/	33
O=C1/C(=C\c2ccc([N+](=O)[O-])cc2)CCc2ccccc21	41	2	81*	0.2	78*
COc1ccc(C(=O)CC(=O)c2ccccc2O)cc1	/	-2	/	/	5
Cc1c(Cl)cccc1NC(=S)N(CCN(C)C)C(C)c1ccco1 (centres undefined)	4	-2	/	/	-4
Cc1ccsc1C(=O)N/N=C/c1ccc2c(c1)OCO2	25	9	64*	0.4	29
O=C(c1ccc(Cl)cc1)N1CCCCC(Sc2nnc(-c3ccc4c(c3)OCO4)o2)C1=O (centres undefined)	48	31*	29	0.7	69*
COc1ccc(N(C)S(=O)(=O)c2cccc(C(=O)N3CCN(c4cccc(C)c4C)CC3)c2)cc1	/	/	/	/	24
C=CC(=O)N1C/C(=C/c2ccc(Cl)cc2)C(=O)/C(=C\c2ccc(Cl)cc2)C1	/	/	/	/	93*
COc1ccc(C[C@@H]2OC3(C=CC(=O)C=C3)O[C@H]2Cc2ccc(OC)cc2)cc1	/	/	/	/	93*
Cc1cc(-c2csc3nc[nH]c(=S)c23)cc(C)c1C	15	-2	-8	1.1	60*
C#Cc1cccc(Nc2nc(NCc3ccccc3OC)nc3ccsc23)c1	/	/	/	/	46*
O=C(Nc1cccnc1)c1cc(-c2ccc3c(c2)OCO3)on1	17	7	68*	0.3	10
O=C(c1cc(-c2ccc(Cl)cc2)on1)N1CCOCC1	7	12	60*	0.4	26
CC(=O)Oc1cccc(/C=c2\sc3nc(-c4ccco4)nn3c2=O)c1	8	0	89*	0.1	-3
Cn1c(CSCc2ccccc2)nnc1SCC(=O)Nc1ccc(C(=O)O)cc1	14	-1	1	1	0
O=Nc1ccc(NOC(=O)c2ccccc2Br)cc1	24	0	77*	0.2	-3
Clc1ccc(-c2cnc3ccccc3n2)cc1	4	-8	11	0.9	3
COc1cc(OC)cc(-c2cc3nc(C)c(CCC(=O)NC(C)CCc4ccco4)c(C)n3n2)c1 (centres undefined)	-15	-1	-6	1.1	-7
SMILES	PPC-1+TRAIL kill	HSP90 refold inh	FLuc inh counter	FLuc act counter	TRAIL sens C8
COc1cccc(CNC(C)(C)CO)c1OCc1ccc(Cl)cc1	13	-3	-7	1.1	-7
Cc1ccc(C)c(NS(=O)(=O)c2ccc3[nH]c(=O)oc3c2)c1	9	4	-1	1	4
O=c1c2[nH]c3ccccc3c2ncn1C1CCCCC1	16	-2	32	0.7	69*
Cc1ccc(-c2cc(C(=O)N3CCCc4ccccc43)no2)cc1	11	-3	58*	0.4	32
O=C(O)c1ccccc1C(=O)Nc1cccc([N+](=O)[O-])c1	13	-1	/	/	11
CCCn1c(C)c(C(=O)OCC)c(O)c(-c2ccccc2)c1=O	/	/	/	/	2
CC(=O)Nc1ccc2nc(-c3ccccc3)cn2c1	47	11	70*	0.3	54*
